Only some compounds are listed: those with a hit (about 4.5% of all), similar ones and a draw of the others.
OX1R antag-1: human HCRTR1 antagonism | inhibition, % at 5 µM | CHO/OX1R cells, Fluo-8 calcium fluorescence, orexin A | AID 434989 | O43613 | hit rate 0.43% among 330,000;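 active = inhibition above its plate's threshold, mean inhibition of all tested compounds on the plate plus 3 SD, cut at about 37% in these data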;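 also: 0% = orexin A challenge wells and 100% = SB-334867-A antagonist wells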
OX1R antag-2: antagonists of human orexin 1 receptor (OX1R); hit rate 1.8% among 330,000; AID 485270; O43613; OX1R-expressing cells, FRET antagonist read-out; inhibition, % at 6.6 µM; in the data active = inhibition mostly above about 38%, no sharp cut-off; inactive = mostly below about 40%;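 also: 0% = agonist challenge alone and 100% = reference antagonist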
TAAR1 ag: agonists of human TAAR1 | CHO RD-HGA16 TAAR1, Fluo-8 calcium fluorescence; vehicle wells 0%, saturating PEA agonist 100% | AID 624467 | Q96RJ0 | activation, % at 3 µM | hit rate 0.99% among 360,000;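 active = activation above the mean activation of all test compounds in the run plus 3 SD, cut at about 38% in these data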
Target sequence (Q96RJ0 whole entry, looked up): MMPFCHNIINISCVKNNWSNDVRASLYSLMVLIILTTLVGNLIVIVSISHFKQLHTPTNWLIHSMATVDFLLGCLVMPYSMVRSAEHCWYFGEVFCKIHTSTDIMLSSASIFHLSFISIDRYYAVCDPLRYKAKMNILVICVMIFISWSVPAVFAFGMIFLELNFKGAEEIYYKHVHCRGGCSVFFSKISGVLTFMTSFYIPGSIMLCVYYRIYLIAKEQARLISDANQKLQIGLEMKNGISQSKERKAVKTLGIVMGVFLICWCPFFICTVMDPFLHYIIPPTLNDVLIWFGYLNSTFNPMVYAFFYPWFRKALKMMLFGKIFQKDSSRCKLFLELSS
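Assay system – CHO-derived RD-HGA16 cells with stable Gα16 and human TAAR1 · Compound dosing – one-point dosing at 3 µM (nominal) · Incubation – 17-24 h seeding, 75 min 37 °C dye, 30 min RT · Measured by – kinetic Fluo-8 calcium fluorescence · Control set – DMSO vehicle as 0%, PEA at EC100 as 100% · Repeats – single well for each compound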
GPR7 antagonist: antagonists of human GPR7 (neuropeptides B/W receptor 1); P48145; GPR7-expressing cells, fluorescence antagonist assay; inhibition, % at 4.4 µM; hit rate 1.1% among 290,000; AID 1861; in the data active = inhibition above about 16%, passing the limit was not always enough;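 also: cells stimulated with the agonist NPW; 0% = agonist with vehicle and 100% = vehicle without agonist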
Target sequence (P48145 whole entry, looked up): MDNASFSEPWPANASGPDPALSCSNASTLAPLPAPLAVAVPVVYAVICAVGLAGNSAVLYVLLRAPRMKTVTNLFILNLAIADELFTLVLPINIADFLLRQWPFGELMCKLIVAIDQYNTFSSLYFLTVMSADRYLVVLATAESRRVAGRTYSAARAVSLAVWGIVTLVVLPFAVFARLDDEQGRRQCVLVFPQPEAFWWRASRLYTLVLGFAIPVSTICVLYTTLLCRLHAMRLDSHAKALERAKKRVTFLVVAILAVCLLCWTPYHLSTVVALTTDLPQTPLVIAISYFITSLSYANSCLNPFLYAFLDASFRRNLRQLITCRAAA
CHO parental Ca: counter-screen for OX1R antagonists: effect in parental CHO cells; inhibition, % at 5.6 µM; parental CHO-K1, ATP-induced calcium, Fluo-8 fluorescence; hit rate 0.63% among 330,000; AID 463079;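 active = inhibition above that plate's mean sample inhibition plus 3 SD, cut at about 26% in these data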;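 also: 0% = ATP-challenged DMSO wells and 100% = DMSO wells without ATP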
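Test system: parental CHO cells; detection: calcium-sensitive Fluo-8 fluorescence; evaluation: percent inhibition of calcium signal; also added: ATP as calcium-mobilizing challenge; repeats: one well per compound; control set: ATP-challenged DMSO wells low, unchallenged DMSO wells high; compound: single nominal dose of 5.6 µM per compound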
TAAR1 antag: human TAAR1 antagonism. Q96RJ0. CHO RD-HGA16 TAAR1, Fluo-8 calcium fluorescence, antagonist. inhibition, % at 3 µM. hit rate 1.5% among 360,000;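 active = inhibition above a per-plate cutoff, the mean inhibition of test compounds on that plate plus 3 SD, cut at about 49% in these data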;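 also: 0% = DMSO plus EC80 beta-PEA response and 100% = DMSO alone without agonist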
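Test system – hTAAR1-expressing CHO RD-HGA16 cells, Gα16-coupled · Also added – β-PEA at EC80 concentration, post-compound challenge · Compound – 3 µM, single point · Incubation – dye loading 75 min at 37 °C, then 30 min room temperature · Measured by – Fluo-8 intracellular calcium dye fluorescence, real-time kinetic reads · Benchmarks – vehicle and agonist controls · Replicates – singlicate, one well per test compound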
OX1R HTRF conf: confirmation of human orexin 1 receptor antagonists, HTRF format. AID 492964. shares compounds with OX1R antag-2. inhibition, % at 6.6 µM. OX1R-expressing cells, HTRF antagonist assay. hit rate 49% among 1,800; in the data active = inhibition above about 55%;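 also: CHO cells expressing OX1R stimulated with orexin A at about EC80; 0% = agonist challenge alone and 100% = reference antagonist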
CHO-K1 HTRF: signal in parental CHO-K1 cells, OX1R antagonist counter-screen; shares compounds with OX1R antag-2; inhibition, % at 6.6 µM; HTRF counterscreen; hit rate 48% among 1,800; in the data active = inhibition above about 17%;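 also: 0% = agonist challenge with vehicle and 100% = vehicle alone without agonist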
* marks the source's active call; other numbers are inactive results; · = not tested or not shown; + = active, no number.

SMILES	OX1R antag-1	OX1R antag-2	TAAR1 ag	GPR7 antagonist	CHO parental Ca	TAAR1 antag	OX1R HTRF conf	CHO-K1 HTRF
CCN(CC)c1ccc(/C=N/NC(=O)c2c(Cl)cnn2C)c(O)c1	20	77*	1	-18	-9	-4	66*	12
CN1c2ccccc2C(O)=C(C(=S)Nc2ccc(F)c(Cl)c2)S1(=O)=O	-7	82*	7	-9	-15	7	51	14
Cc1ccccc1C(=O)N1CCC[C@@H]1C(=O)N1CCC[C@H]1C(=O)NCc1ccccc1	·	·	0	·	·	-10	·	·
O=C(c1ccco1)N1CCN(c2ncnc3scc(-c4ccccc4)c23)CC1	-37	33	8	14	-31	24	·	·
CCC(=O)c1ccc(OCC(=O)OCC(=O)NCC2CCCO2)cc1 (stereo not drawn)	-23	-7	1	-11	-8	0	·	·
O=C(NC1CCCC1)[C@@H]1CCCN1C(=O)[C@@H](NC(=O)N1CCOCC1)C1CCCCC1	·	·	2	·	·	7	·	·
OCC1(Cc2ccccc2)CCN(Cc2ccc(C(F)(F)F)cc2)CC1	-22	2	19	-8	-4	-3	·	·
CCC(Sc1nc(-c2ccccc2)c(-c2ccccc2)[nH]1)C(=O)O (stereo not drawn)	-13	10	0	-15	-11	-8	·	·
Cc1cc(SCC(=O)N/N=C/c2ccc(O)c(O)c2)nc2ccccc12	-4	17	9	-1	-4	8	·	·
O=C(Cc1ccc(N2CCNC2=O)cc1)N1CCCC(Nc2cccc(F)c2)C1 (stereo not drawn)	-78	4	3	7	-13	-14	·	·
O=C(O)c1cccc(-c2ccc(/C=N/NC(=O)c3cccnc3)o2)c1	-8	37	-1	-5	-1	-4	·	·
Cc1ccc(S(=O)(=O)/N=C2/NC(=O)/C(=C/c3ccccc3)S2)cc1	-26	48	-1	-9	-20	16	·	·
CCOC(=O)N1CCN(S(=O)(=O)c2cccc3nsnc23)CC1	-27	82*	1	-4	-20	-5	33	39*
Cc1ccccc1CN1CCC(N2CCC(C(=O)NCC3CCCO3)CC2)CC1 (stereo not drawn)	-7	34	2	-16	-18	-10	·	·
CC1=N/C(=C\c2ccc([N+](=O)[O-])cc2)C(=O)N1c1ccc(C)c(Cl)c1	·	·	-1	·	·	5	·	·
COc1ccc(/C=N/NC(=O)Nc2cccc3nsnc23)cc1OC	19	82*	7	10	-13	10	67*	-5
O=C(Nc1ccc([N+](=O)[O-])cc1)N1CCc2ccccc2C1	-8	14	8	4	0	-12	·	·
Cc1ccc(S(=O)(=O)Cc2ccc(C(=O)N3CCN(Cc4ccccc4)CC3)o2)cc1	-25	13	1	0	-13	-7	·	·
N#Cc1ncc(-c2ccc3c(c2)OCCOCCOCCOCCO3)nc1C#N	-5	117*	0	-1	-8	15	55*	54*
COc1ccc(C(=O)NCCN2C(=O)S/C(=C\c3cccnc3)C2=O)c(OC)c1OC	-14	82*	4	0	-20	14	58*	24*
CCc1ccc(C(C)NC(=O)COC(=O)c2ccc(-n3cnnn3)cc2)cc1 (stereo not drawn)	-1	-1	9	·	-6	12	·	·
O=C(C[C@H]1CC[C@H]2[C@@H](COC[C@@H](O)CN2S(=O)(=O)c2ccc(F)cc2)O1)N[C@@H]1CCN(Cc2ccccc2)C1	·	·	1	·	·	-13	·	·
Cc1nnc(N/N=C/c2ccc([N+](=O)[O-])cc2)n1N	-5	127*	3	4	3	-37	38	76*
Cn1cc(Cl)c(C(=O)N/N=C/c2ccc3c4c(cccc24)CC3)n1	-3	92*	·	5	-25	·	84*	11
CCOC(=O)C(C)Sc1nc2c(cnn2-c2ccc(F)cc2)c(=O)[nH]1 (stereo not drawn)	-21	9	2	7	0	-39	·	·
SMILES	OX1R antag-1	OX1R antag-2	TAAR1 ag	GPR7 antagonist	CHO parental Ca	TAAR1 antag	OX1R HTRF conf	CHO-K1 HTRF
CC(C)(C)NC(=O)CN(C(=O)c1snc(C(=O)NC2CCCCC2)c1N)c1ccc(F)cc1	-14	10	-2	-16	-11	-14	·	·
COCC(=O)N(C)C[C@@H]1Oc2cc(-c3ccc(F)cc3)ccc2S(=O)(=O)N([C@H](C)CO)C[C@H]1C	·	·	8	·	·	11	·	·
O=C(Nc1ccccc1)C1CCCCN1S(=O)(=O)c1ccccc1 (stereo not drawn)	11	80*	-1	-5	-8	-17	60*	2
NS(=O)(=O)c1cccc(NC(=O)COC(=O)Cc2ccc(S(=O)(=O)N3CCOCC3)s2)c1	·	·	3	·	·	-7	·	·
Cc1cccc2c3nc4ccccc4nc3n(C)c12	24	81*	0	-5	-12	-1	92*	15
CC(=O)N1CCN(c2ccc(C(N)=O)cc2[N+](=O)[O-])CC1	8	81*	1	-1	-2	-5	27	30*
CC1CCCC/C1=N\Nc1ccc(S(N)(=O)=O)cc1[N+](=O)[O-] (stereo not drawn)	-5	116*	-1	-4	-6	-9	26	26*
Cc1ccccc1Cn1c(C)c(C(=O)N(C)Cc2ccc(F)cc2)sc1=O	·	·	2	·	·	22	·	·
O=C(Nc1ccncc1)Nc1cccc(Cl)c1Cl	·	·	26	-18	·	12	·	·
O=C(O)c1ccc2c3c(ncnc13)-c1ccccc1C2=O	-3	186*	·	-9	-6	·	58*	98*
Fc1ccc(NC(=S)Nc2cccnc2)c(Cl)c1	-9	98*	0	-4	-3	-9	18	3
COc1ccc(NC(=O)CCNS(=O)(=O)c2cccc3nsnc23)cc1OC	-4	84*	3	-7	-1	2	30	25*
COC(=O)c1cc2c(c3c4ccccc4n(S(=O)(=O)c4ccc(C)cc4)c13)C(=O)N(C)C2	·	·	-2	·	·	-16	·	·
CCCCCCC[C@@H](C/C=C/CCC(=O)O)OC	-11	10	0	·	-3	-6	·	·
O=C1C(Cl)=C(NCCCO)C(=O)c2ccccc21	2	+	3	2	-1	-12	67*	104*
Oc1c(C(c2ccccc2)N2CCCCC2)ccc2ccccc12 (stereo not drawn)	·	·	0	·	·	-8	·	·
CC1CCN(C(=O)C2CCCN(c3ncnc4c3nc3n4CCCCC3)C2)CC1 (stereo not drawn)	-23	12	-1	-22	-31	-16	·	·
CCc1cc2c(=O)c(-c3nc(C)cs3)coc2cc1O	12	82*	0	-33	-7	7	78*	-1
CCn1c(=O)cc(OCC(=O)Nc2ccc(OC)c(OC)c2)c2ccccc21	-11	82*	7	-4	-6	1	21	4
O=C(Nc1nc2nc(-c3ccccc3)cc(-c3ccccc3)n2n1)c1ccco1	-5	80*	10	-14	-19	34	46	7

Bioassay records (PubChem BioAssay)
